Compound activity (PubChem BioAssay)
Rows were chosen to be rich in hits. Some 9.4% of all compounds tested hit in one or more screens of this group.
L major viab: Leishmania major promastigote growth inhibition. Leishmania major promastigotes, resazurin fluorescence viability. inhibition, % at 10 µM. 200,000 tested, 9% active. AID 1063; in the data active = inhibition above about 50%;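 note: promastigotes grown with compound for 44 hours at 28 °C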
T cruzi inh: T. cruzi replication inhibition | T. cruzi beta-gal in NIH3T3, luminescence, 90 h | inhibition, % (test concentration not listed) | 300,000 tested, 1.4% active | AID 1885;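 active = mean inhibition across valid replicates above about 55%, limit read from the data; inconclusive = mean below that limit but half or more replicates reach it; inactive = mean below it, under half of replicates reach it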;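 note: signal also drops with host cell toxicity which is not excluded here; 0% = plate median of DMSO wells and 100% = zero luminescence signal; higher percent means less beta-gal luminescence so fewer parasites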
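Material: NIH/3T3 host cells with β-galactosidase reporter T. cruzi; Input: 5,000 host fibroblasts per well; Medium: DMEM, 2% fetal bovine serum; Compound: 50 nL DMSO compound solution per well; Schedule: 3 h host attachment, then at least 90 h co-culture; Detection: luminescent β-galactosidase signal after 60 min lysis.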
CSC inhib: cancer stem cell inhibition. inhibition, % at 7.5 µM. 300,000 tested, 1.1% active. cancer stem cell-like cells viability, luminescence; in the data active = inhibition above about 75%; inconclusive = no clear call, values can overlap the other calls; tested in HMLE shEcad cells
Beta cell apopt: beta cell apoptosis inhibition; INS-1E cytokine-induced death, ATP luminescence, 48 h; percent of positive-control rescue, neutral wells zero; protection from apoptosis, % (test concentration not listed); 300,000 tested, 0.8% active;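 active = Every replicate reaches about 75%, or at least half do and their mean reaches it too, limit read from the data; inconclusive = At least half of replicates reach the limit but their mean does not; inactive = Under half of replicates reach the limit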;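 note: 0% = cytokine-treated negative control wells and 100% = positive control rescue; higher means more ATP so stronger rescue from cytokine killing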
SKKanGAS inh: SKKanGAS growth inhibition | 300,000 tested, 1.3% active | S. pyogenes SKKanGAS, kanamycin growth, BacTiter-Glo, 6 h | AID 1662 | inhibition, % at 7.5 µM;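 active = mean replicate score, as percent of positive control median, at least 50; inconclusive = mean below 50 but one replicate at or above 50; inactive = mean and every replicate below 50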;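 note: strain carries kanamycin resistance gene driven by streptokinase promoter and grows in 40 µg/ml kanamycin; loss of luminescence reflects streptokinase promoter inhibition or plain growth inhibition; 0% = median of DMSO wells and 100% = positive control at its reference dose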
Mdm2-MdmX inh: disrupts the human Mdm2-MdmX interaction. O15151+Q00987. AID 485346. SaOS-2 split-luciferase Mdm2/MdmX complementation, luminescence. inhibition, % at 8 µM. 330,000 tested, 3% active;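 active = inhibition of at least 50% at 8 µM in the primary screen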
Target sequence (O15151 whole entry, looked up): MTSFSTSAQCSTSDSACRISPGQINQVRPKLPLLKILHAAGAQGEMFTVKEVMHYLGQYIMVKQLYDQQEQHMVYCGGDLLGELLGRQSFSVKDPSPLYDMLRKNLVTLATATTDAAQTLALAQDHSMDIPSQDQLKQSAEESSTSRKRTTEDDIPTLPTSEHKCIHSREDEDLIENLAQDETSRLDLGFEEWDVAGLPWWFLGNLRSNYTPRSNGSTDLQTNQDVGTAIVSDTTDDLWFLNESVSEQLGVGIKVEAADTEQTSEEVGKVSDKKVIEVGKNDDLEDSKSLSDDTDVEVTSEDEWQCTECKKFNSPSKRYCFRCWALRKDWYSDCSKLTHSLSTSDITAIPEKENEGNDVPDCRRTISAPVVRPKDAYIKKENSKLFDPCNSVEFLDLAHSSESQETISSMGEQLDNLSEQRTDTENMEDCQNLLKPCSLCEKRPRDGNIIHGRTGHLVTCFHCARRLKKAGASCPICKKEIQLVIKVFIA
Target sequence (Q00987 whole entry, looked up): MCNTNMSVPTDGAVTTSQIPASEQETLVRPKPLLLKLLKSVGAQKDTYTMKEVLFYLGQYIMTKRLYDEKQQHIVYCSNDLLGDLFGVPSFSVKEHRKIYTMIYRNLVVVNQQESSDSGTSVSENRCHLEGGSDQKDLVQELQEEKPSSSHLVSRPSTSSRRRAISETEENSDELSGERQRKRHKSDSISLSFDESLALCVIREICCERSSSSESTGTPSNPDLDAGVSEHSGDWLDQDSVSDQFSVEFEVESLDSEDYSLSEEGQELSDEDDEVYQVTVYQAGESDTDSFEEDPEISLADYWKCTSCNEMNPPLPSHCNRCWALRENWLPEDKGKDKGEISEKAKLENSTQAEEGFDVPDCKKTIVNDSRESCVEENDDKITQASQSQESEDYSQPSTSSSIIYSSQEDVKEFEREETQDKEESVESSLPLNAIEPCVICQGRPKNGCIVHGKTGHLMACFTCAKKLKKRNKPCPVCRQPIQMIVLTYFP
The depositor's hits bear a star; ? = inconclusive; / = not tested or not shown.

SMILES	L major viab	T cruzi inh	CSC inhib	Beta cell apopt	SKKanGAS inh	Mdm2-MdmX inh
Oc1cccc(Nc2nc(NCC3CCCO3)c3ccccc3n2)c1 (stereo unspecified)	100*	52	7	/	10	38
O=S(=O)(N1CCCCC1)n1c(Cc2ccccc2)nc2ccccc21	54*	35	14	-5	7	15
COc1ccc(C(=O)OCC(=O)c2c(N)n(C)c(=O)n(C)c2=O)cc1OC	10	-17	0	1	12	1
O=[N+]([O-])c1cccc(-c2n[nH]c(=S)n2-c2ccc(Br)cc2)c1	13	-13	10	11	1	13
O=[N+]([O-])c1cc(S(=O)(=O)N2CCCC2)ccc1N/N=C/c1cccnc1	60*	14	1	1	7	3
O=C(CCSCc1ccccc1Cl)N1CCN(c2cccc(Cl)c2)CC1	69*	27	28	1	5	-14
O=C(Nc1ccc2ccccc2c1)c1cn(-c2ccccc2)nc1-c1cccs1	10	60*	40	16	15	-13
CCOC(=O)N1CCC(N2CCCC(CO)(Cc3cccc(Cl)c3)C2)CC1 (stereo unspecified)	87*	32	6	-1	0	11
C/C(=N\NC(=O)c1cccc2ccccc12)c1cccnc1	/	-1	/	/	-7	10
NC(=S)N/N=C/c1ccc(-c2ccc(SC(F)F)cc2)o1	/	72*	43	14	-11	1
CC(=O)Nc1ccc(CN2CCN(C3CCCCC3)C(CCO)C2)cc1 (stereo unspecified)	-3	-8	-5	-4	6	-9
CCSC1=C(C#N)C(c2ccc(Cl)cc2)C2=C(CCCC2=O)N1 (stereo unspecified)	95*	5	15	-3	-3	8
CS(=O)(=O)Cc1ccc(C(=O)NNC(=O)c2cc(-c3ccccc3)n[nH]2)cc1	/	/	-10	-8	/	19
CC(CN1CCCC1)C(=O)NN (stereo unspecified)	-5	6	-8	-1	5	-22
O=C(O)c1ccc(N2C(=O)CC(SC(=NCc3ccc4c(c3)OCO4)Nc3ccccc3)C2=O)cc1 (stereo unspecified)	/	-6	-7	2	16	-18
CCOC(=O)c1c(C)nc2ccc(Cl)cc2c1-c1ccccc1	51*	11	10	3	1	14
CC(C)C(NC(=O)c1ccc(F)cc1)C(=O)OCC(=O)N1CC(=O)Nc2ccccc21 (stereo unspecified)	68*	-7	-4	-1	-2	9
CCOC(=O)c1c(C)oc2cc(Br)c(OC)cc12	2	3	-1	4	-2	-12
Cc1ccc(CN2C3CCCC2CC(NC(=O)c2ccc(F)cc2)C3)cc1 (stereo unspecified)	/	34	-12	-2	2	10
c1cc(OCCCN2CCCCC2)ccc1CN1CCCCC1	/	23	-7	-6	5	-13
O=C(Nc1ccccc1)c1ccc(Nc2c([N+](=O)[O-])cc([N+](=O)[O-])c3ccccc23)cc1	78*	66*	-3	22	2	47
C/C(=N\NC(=O)c1ccc(C)cc1C)c1ccc(-n2ccnc2)cc1	79*	-8	-8	-3	-7	22
Fc1ccccc1CSc1nc2ccccc2[nH]1	91*	-6	-7	3	3	-127
CCN(CC)c1ccc(/C=N/NC(=O)c2cccc(S(=O)(=O)N3CCOCC3)c2)cc1	73*	1	-4	-7	0	16
COc1ccc(NC(=O)CCN2CCN(S(=O)(=O)c3cc(Cl)ccc3Cl)CC2)cc1	96*	10	25	9	3	10
SMILES	L major viab	T cruzi inh	CSC inhib	Beta cell apopt	SKKanGAS inh	Mdm2-MdmX inh
CC(=O)NCCC(=O)NCc1ccc(F)cc1	-6	3	11	-7	-3	-24
CC1(C)Cc2c(sc(NC(=O)C(=O)N3CCN(CCO)CC3)c2C(N)=O)CO1	/	-2	-7	0	-6	21
CCCCN(C(=O)CSc1nnc(-c2ccccc2OC)n1C)c1c(N)n(Cc2ccccc2)c(=O)[nH]c1=O	61*	1	-2	9	2	12
Cc1cc(C)cc(N(CC(=O)N/N=C/c2ccncc2)S(=O)(=O)c2ccccc2)c1	75*	-4	-13	-2	-4	-10
CCOC(=O)c1c(-c2ccccc2)csc1NC(=O)c1nn(CC)cc1Br	13	63*	80*	16	32	29
COc1ccc(/C=C(\C#N)c2nc3ccccc3[nH]2)cc1O	/	-1	/	/	-2	-7
CCN=c1sc(C(=O)OC)cc(=O)n1CC	9	-11	14	-4	-1	21
CCOc1cc(/C=C2\CCCC(C(=O)C(F)(F)F)=C2O)ccc1O	15	-9	18	-7	-10	39
O=C1NC2=C(C(=O)CCC2)C(c2cccc([N+](=O)[O-])c2)N1 (stereo unspecified)	/	3	/	/	3	9
CCOc1ccc2nc(NC(=S)N(C)C)sc2c1	80*	41	/	37	18	-128
CCOc1ccc(/C=N/OCC(=O)Nc2cc(C)on2)cc1	60*	-4	-5	-2	-7	25
O=C(CSc1nc2ccccc2c(=O)n1-c1ccccc1F)Nc1ccc2c(c1)CCC2	98*	14	1	0	-2	27
N#Cc1ccsc1NC(=O)COC(=O)c1cc2ccccc2cc1O	79*	-6	-18	-4	4	-50
COc1ccc(NS(=O)(=O)c2ccc(N3CCCCC3)c(NC(=O)C(C)NC(N)=O)c2)cc1 (stereo unspecified)	/	/	-6	-2	/	-28
O=C(c1ccco1)N1CCN(C(c2ccccc2Cl)c2nnnn2Cc2cccs2)CC1 (stereo unspecified)	53*	3	7	/	5	38
CCOC(=O)N1CCN(CCC(=O)Nc2cc(OC)cc(OC)c2)CC1	52*	-12	-5	4	-5	9
O=C(c1cc(-c2ccccc2Cl)nc2ccccc12)N1CCN(c2ccccc2O)CC1	/	23	16	33	28	26
O=C(NC1CC1)C1=C[C@@H](c2csc3ccccc23)C[C@@H](OCCCCO)O1	/	11	-11	-1	-4	13
O=C(Cc1ccc(Br)cc1)NC1CCCc2ccccc21 (stereo unspecified)	/	2	-6	0	5	-3
CC(C)N(Cc1ccccc1)S(=O)(=O)c1ccc(F)cc1	/	16	-9	47	4	31
c1ccc2c(c1)NC1(CCCC1)n1c-2nc2ccccc21	44	5	3	-1	-2	0
COc1ccccc1Nc1nnc(SCc2nnc(-c3cc(OC)c(OC)c(OC)c3)o2)s1	21	14	43	8	6	11
Cc1cc(C)cc(N(CC(=O)NC2CCCC2)S(=O)(=O)c2c(C)[nH]c(=O)[nH]c2=O)c1	/	-4	-4	1	-15	3
